Assay results published in PMC3607822 (The Journal of General Physiology, 2013).
Residue numbers refer to the chain shown, from its start.

Tests used:
[1] = target: T1, CNGA3 RR-QQ (R643Q, R646Q) channels (Homo sapiens, UniProt Q16281, R643Q/R646Q); assay: Inside-out patch clamp, CNGA3 RR-QQ; assay type: biochemical
T1 sequence (Q16281 1-694 R643Q/R646Q): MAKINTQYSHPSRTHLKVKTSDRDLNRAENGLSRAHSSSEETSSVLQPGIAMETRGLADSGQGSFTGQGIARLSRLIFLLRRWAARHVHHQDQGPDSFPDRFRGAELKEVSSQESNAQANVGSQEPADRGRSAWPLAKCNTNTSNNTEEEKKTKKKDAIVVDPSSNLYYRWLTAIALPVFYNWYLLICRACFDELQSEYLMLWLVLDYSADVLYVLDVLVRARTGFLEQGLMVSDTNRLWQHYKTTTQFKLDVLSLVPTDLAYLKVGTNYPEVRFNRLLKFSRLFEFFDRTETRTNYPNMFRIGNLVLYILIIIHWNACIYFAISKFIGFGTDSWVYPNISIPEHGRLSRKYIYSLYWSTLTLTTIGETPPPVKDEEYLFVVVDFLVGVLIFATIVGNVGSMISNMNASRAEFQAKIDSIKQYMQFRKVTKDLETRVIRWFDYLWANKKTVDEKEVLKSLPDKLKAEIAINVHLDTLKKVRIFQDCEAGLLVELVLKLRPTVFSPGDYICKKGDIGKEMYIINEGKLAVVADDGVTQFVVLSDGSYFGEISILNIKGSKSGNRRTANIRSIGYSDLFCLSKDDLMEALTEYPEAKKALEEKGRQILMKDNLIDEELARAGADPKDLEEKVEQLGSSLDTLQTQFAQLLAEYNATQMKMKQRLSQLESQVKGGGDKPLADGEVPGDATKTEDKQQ

[2] = target: T2, CNGA3 C7K/R-A (K624A, K629A, R643A, R646A, K657A, K659A, R661A) channels (Homo sapiens, UniProt Q16281, K624A/K629A/K657A/K659A/R643A/R646A/R661A); assay: Inside-out patch clamp, CNGA3 C7K/R-A; assay type: biochemical
T2 sequence (Q16281 1-694 K624A/K629A/R643A/R646A/K657A/K659A/R661A): T1 sequence (Q16281 1-694 R643Q/R646Q) with K624A, K629A, Q643A, Q646A, K657A, K659A, R661A

CNGA3 D609K channels = CNGA3 D609K channels (Homo sapiens, UniProt Q16281, D609K); assay: Inside-out patch clamp, CNGA3 D609K; assay type: biochemical; conditions: estimated using tetracaine block
CNGA3 D609K channels, sequence (Q16281 whole entry D609K): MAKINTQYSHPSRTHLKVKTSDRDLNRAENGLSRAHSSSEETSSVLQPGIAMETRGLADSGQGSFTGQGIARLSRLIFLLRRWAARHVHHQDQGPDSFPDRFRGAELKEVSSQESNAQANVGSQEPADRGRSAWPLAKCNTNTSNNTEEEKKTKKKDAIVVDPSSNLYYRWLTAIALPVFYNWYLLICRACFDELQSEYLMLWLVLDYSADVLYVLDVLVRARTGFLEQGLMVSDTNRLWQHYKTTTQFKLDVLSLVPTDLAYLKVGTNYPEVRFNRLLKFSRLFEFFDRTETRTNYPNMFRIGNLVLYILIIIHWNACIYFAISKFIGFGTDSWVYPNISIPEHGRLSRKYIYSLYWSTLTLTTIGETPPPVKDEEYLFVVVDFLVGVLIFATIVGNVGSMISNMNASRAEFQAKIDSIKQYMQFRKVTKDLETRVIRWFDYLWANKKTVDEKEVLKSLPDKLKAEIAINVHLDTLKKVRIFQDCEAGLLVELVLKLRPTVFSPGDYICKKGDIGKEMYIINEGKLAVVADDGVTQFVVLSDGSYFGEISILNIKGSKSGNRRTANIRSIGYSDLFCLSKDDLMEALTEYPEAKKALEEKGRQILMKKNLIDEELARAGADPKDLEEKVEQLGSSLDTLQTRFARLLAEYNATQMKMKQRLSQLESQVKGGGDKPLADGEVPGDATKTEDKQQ

[3] = target: T3, CNGA3 RR-EE (R643E, R646E) channels (Homo sapiens, UniProt Q16281, R643E/R646E); assay: Inside-out patch clamp, CNGA3 RR-EE; assay type: biochemical
T3 sequence (Q16281 1-694 R643E/R646E): T1 sequence (Q16281 1-694 R643Q/R646Q) with Q643E, Q646E

[4] = target: wild-type CNGA2 with CNGB3 channels (UniProt Q00195+Q9NQW8); assay: Inside-out patch clamp, CNGA2 with CNGB3; assay type: biochemical, rat, human; conditions: 1 µM PIP3
In short: (§1)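 Subunit cRNAs (~20 ng, B in excess over A) injected into stage IV Xenopus oocytes; inside-out patches 2–7 d later, 20–22°C, symmetric 130 mM NaCl, 0.2 mM EDTA, 3 mM Hepes pH 7.2. Heteromer formation checked by 25 µM l-cis-diltiazem with 1 mM cGMP. diC8 phosphoinositides applied intracellularly in phosphatase-inhibitor cocktail. cGMP dose–response at +80 mV, leak-subtracted, Hill fit before/after for K1/2; mean ± SEM.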

[5] = target: CNGA1 with CNGB3 channels (UniProt Q00194+Q9NQW8); assay: Inside-out patch clamp, CNGA1 with CNGB3; assay type: biochemical, bovine, human; conditions: 1 µM PIP3
CNGA1 with CNGB3 channels, sequence (Q00194 whole entry): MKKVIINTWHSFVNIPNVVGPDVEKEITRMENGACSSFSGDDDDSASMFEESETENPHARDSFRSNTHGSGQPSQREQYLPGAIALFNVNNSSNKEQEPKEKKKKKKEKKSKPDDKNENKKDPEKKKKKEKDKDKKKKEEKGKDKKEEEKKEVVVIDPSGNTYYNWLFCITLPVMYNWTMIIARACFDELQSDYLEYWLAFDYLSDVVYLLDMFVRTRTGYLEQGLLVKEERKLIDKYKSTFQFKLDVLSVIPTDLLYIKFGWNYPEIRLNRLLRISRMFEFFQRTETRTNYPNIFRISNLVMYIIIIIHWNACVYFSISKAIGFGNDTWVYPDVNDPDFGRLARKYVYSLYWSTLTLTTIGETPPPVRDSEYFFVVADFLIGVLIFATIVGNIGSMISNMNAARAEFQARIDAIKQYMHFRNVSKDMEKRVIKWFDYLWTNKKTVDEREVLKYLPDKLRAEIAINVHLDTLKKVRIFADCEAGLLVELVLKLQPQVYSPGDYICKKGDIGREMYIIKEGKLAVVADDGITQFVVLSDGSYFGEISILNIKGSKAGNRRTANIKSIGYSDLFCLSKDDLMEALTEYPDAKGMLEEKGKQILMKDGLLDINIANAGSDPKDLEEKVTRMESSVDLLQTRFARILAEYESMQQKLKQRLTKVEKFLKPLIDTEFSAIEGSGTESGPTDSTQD
CNGA1 with CNGB3 channels, sequence (Q9NQW8 whole entry): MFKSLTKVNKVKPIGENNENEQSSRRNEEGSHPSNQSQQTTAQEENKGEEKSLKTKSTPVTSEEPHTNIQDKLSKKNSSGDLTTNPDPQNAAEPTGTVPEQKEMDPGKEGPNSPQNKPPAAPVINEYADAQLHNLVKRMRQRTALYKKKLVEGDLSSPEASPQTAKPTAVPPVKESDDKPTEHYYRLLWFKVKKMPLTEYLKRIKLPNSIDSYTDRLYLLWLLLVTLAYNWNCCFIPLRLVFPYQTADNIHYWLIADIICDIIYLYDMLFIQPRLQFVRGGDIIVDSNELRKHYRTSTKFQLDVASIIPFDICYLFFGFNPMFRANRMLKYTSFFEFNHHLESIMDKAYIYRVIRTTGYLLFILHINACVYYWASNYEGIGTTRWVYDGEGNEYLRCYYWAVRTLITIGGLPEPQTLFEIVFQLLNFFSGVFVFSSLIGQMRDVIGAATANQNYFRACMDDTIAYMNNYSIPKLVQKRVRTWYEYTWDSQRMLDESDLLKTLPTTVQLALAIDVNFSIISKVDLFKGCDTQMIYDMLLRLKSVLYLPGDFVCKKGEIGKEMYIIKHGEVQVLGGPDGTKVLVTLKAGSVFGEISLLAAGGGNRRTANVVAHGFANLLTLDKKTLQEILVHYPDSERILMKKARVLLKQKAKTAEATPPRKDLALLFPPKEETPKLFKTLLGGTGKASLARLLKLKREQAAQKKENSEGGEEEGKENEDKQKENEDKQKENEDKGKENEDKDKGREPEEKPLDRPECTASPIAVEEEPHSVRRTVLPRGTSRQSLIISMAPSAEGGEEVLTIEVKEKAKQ
In short: as §1

A2ΔN+B3 channels = A2ΔN+B3 channels (UniProt Q00195+Q9NQW8, DEL61-90); assay: Inside-out patch clamp, A2ΔN+B3; assay type: biochemical, rat, human; conditions: 1 µM PIP3
In short: as §1

[6] = read-out: K1/2 cGMP, +80 mV, no PIPn

Row | Hill coefficient ([1]; cGMP activation) | EC50 [1, 6] [µM] | Po max cGMP ([1]; saturating cGMP) | Hill coefficient ([2]; cGMP activation) | EC50 [2, 6] [µM] | Po max cGMP ([2]; saturating cGMP) | Po max cGMP (CNGA3 D609K channels) | Hill coefficient ([3]; cGMP activation) | EC50 [3, 6] [µM] | Po max cGMP ([3]; saturating cGMP) | regulation of K1/2 cGMP by PIP3 [4] | regulation of K1/2 cGMP by PIP3 [5] | regulation of K1/2 cGMP by PIP3 (A2ΔN+B3 channels) | Compound
1 | 2.00 ± 0.00 (3) | 7.45 ± 0.63 | 0.94 ± 0.01 (3) | 2.00 ± 0.00 (6) | 9.37 ± 0.29 | 0.92 ± 0.01 (4) | 0.78 ± 0.01 | 1.95 ± 0.05 (4) | 8.29 ± 0.47 | 0.93 ± 0.03 (4) | – | – | – | Nc1nc2c(ncn2[C@@H]2O[C@@H]3COP(=O)(O)O[C@H]3[C@H]2O)c(=O)[nH]1 [cGMP, cyclic guanosine monophosphate]
2 | – | – | – | – | – | – | – | – | – | – | PIP3-sensitive | PIP3-sensitive | insensitive to regulation by PIP3 | phosphatidylinositol (3,4,5)-trisphosphate [PIP3]
